TDP2 inh: TDP2 (human) inhibition, absorbance primary screen. recombinant TDP2, T5PNP hydrolysis, p-nitrophenol absorbance 415 nm. inhibition, % at 12.8 µM. actives 0.34% (n = 370,000). AID 720702;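 active = inhibition above the mean of all tested compounds plus 3 SD, set per campaign, cut at about 25% in these data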;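 note: 0% = DMSO with enzyme and 100% = buffer with substrate but no TDP2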
Target sequence (O95551 whole entry, looked up): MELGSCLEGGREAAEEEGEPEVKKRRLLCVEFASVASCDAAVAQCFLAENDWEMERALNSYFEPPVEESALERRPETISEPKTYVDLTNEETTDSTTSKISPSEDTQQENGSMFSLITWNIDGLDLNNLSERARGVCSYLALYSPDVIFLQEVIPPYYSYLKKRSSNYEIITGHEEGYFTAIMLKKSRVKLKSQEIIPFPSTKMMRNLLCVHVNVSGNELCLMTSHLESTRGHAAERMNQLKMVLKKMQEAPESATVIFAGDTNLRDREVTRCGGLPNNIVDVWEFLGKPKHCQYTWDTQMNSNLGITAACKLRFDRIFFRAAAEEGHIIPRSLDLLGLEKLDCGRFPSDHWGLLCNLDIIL
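Assay system: recombinant human TDP2 / Reagent: T5PNP substrate at 5 mM, a TopII-DNA adduct mimic / Measured by: epi absorbance from released p-nitrophenol / Evaluation: % inhibition relative to enzyme-containing and enzyme-free wells / Control set: enzyme-free and DMSO wells / Replicates: each compound tested once, singlicate / Schedule: enzyme reaction with compound for 2 h at 37 °C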
LEDGF integ inh: blocks HIV-1 LEDGF/p75-dependent DNA integration | TR-FRET IN-LEDGF/p75 DNA integration, Eu/Cy5 | inhibition, % at 3.7 µM | actives 0.64% (n = 370,000);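 active = inhibition above the screen-wide mean plus 3 SD, cut at about 13% in these data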;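 note: signal is the Cy5 over europium emission ratio at 671 and 618 nm; 0% = plate median of compound wells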
MBD2 DNA inh: blocks human MBD2 binding to methylated DNA. Q9UBB5. TR-FRET, MBD2 binding to methylated oligonucleotide. inhibition, % at 4.4 µM. actives 0.31% (n = 370,000). AID 686964; in the data active = inhibition above about 13%
Target sequence (Q9UBB5 whole entry, looked up): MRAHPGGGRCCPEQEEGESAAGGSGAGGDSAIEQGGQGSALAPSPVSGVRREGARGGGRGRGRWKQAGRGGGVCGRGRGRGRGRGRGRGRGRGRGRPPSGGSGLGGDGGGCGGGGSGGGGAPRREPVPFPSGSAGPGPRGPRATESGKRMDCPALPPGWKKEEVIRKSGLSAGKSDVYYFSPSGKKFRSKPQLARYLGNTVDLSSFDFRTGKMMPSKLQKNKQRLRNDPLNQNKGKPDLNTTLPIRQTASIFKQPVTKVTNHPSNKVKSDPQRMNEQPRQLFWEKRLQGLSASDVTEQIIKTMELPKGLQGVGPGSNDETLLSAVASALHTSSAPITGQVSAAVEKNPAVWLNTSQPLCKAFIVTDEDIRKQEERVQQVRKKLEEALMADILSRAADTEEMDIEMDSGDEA
DDE Tn7 FP inh: disrupts Tn7 cyclic peptide binding to fibrin D-Dimer-E complex; P02675; FP displacement of FITC-Tn7 peptide from fibrin DD(E); 0% = median of compound wells per plate; inhibition, % at 8.3 µM; actives 0.13% (n = 370,000); AID 720508;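 active = inhibition above the mean of compounds falling within the control limits plus 3 SD of them, cut at about 14% in these data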;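 note: 0% = plate median of compound wells and 100% = 10 µM Aha-Tn7 peptide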
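Measure: % inhibition scaled between sample-field median and high-control FP; Test system: human fibrin DD(E); Quantity: 2 µM final DD(E) protein; Doses: one dose, 8.3 µM nominal; Schedule: compound with protein 10 min, then 3 h after probe, room temperature; Detection: fluorescence polarization; Medium: Tris buffer with calcium and detergent, pH 7.8.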
UHRF1 binding: UHRF1 methyl-DNA binding inhibition | UHRF1 binding to methylated oligo, TR-FRET | inhibition, % at 4.4 µM | Q96T88 | AID 687016 | actives 0.75% (n = 370,000); in the data active = inhibition above about 21%;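 note: UHRF1 SRA domain binding a hemimethylated CpG hairpin DNA probe; 0% = median of test compound wells and 100% = reference inhibitor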
DDE Tn6 FP inh: disrupts Tn6 cyclic peptide binding to fibrin D-Dimer-E complex. Fibrin DD(E) TRITC-Tn6 fluorescence polarization displacement. AID 720509. inhibition, % at 8.3 µM. P02675. actives 0.21% (n = 370,000);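 active = inhibition above a per-campaign cutoff: mean of compounds within control limits plus 3 SD, cut at about 15% in these data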;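 note: 0% = median of all compound wells on the plate and 100% = blocking peptide control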
UHRF1 DNA bind: counter-screen for MBD2 inhibitors: human UHRF1 methylated DNA binding inhibitors. shares compounds with MBD2 DNA inh. UHRF1 binding to methylated oligonucleotide, TR-FRET. inhibition, % at 4.4 µM. actives 25% (n = 1,000). AID 720530; in the data active = inhibition above about 21%;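 note: UHRF1 SRA domain binding a labeled hemimethylated CpG hairpin DNA; 0% = vehicle only and 100% = reference inhibitor with vehicle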
MBD2 DBD conf: MBD2-DBD methyl-DNA binding inhibition, TR-FRET confirmation; AID 720531; TR-FRET MBD2-DBD binding to methylated oligonucleotide; shares compounds with MBD2 DNA inh; inhibition, % at 4.4 µM; actives 26% (n = 1,000)
DDE Tn7 confirm: confirmation of inhibitors of Tn7 binding to human fibrin DD(E). shares compounds with DDE Tn7 FP inh. FP displacement of TRITC-Tn7 peptide from DD(E); 0% set at plate's compound-well median. inhibition, % at 8.3 µM. actives 5% (n = 460);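 active = inhibition above the campaign cutoff, the mean of compounds within control limits plus 3 SD, cut at about 14% in these data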;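 note: 100% = median FP of high control wells holding Aha-Tn7 inhibitor peptide; displacers lower polarization since freed probe rises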
DDE Tn7 FP ctr: counter-screen hit for Tn7 peptide-fibrin DD(E) binding disruption; shares compounds with DDE Tn7 FP inh; TRITC-Tn7 probe displacement, fluorescence polarization; inhibition, % at 8.3 µM; actives 3% (n = 460);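 active = inhibition above the cutoff, the mean of compounds lying between the control bounds plus 3 SD of those compounds, cut at about 17% in these data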;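 note: 0% = median of compound sample wells and 100% = excess unlabeled Aha-Tn7 peptide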
DDE Tn6 FP ctr: DD(E)-Tn6 binding inhibition, counter-screen | inhibition, % at 8.3 µM | actives 2% (n = 680) | Fibrin DD(E), TRITC-Tn6 fluorescence polarization displacement; 0% = median of compound wells, not DMSO | shares compounds with DDE Tn6 FP inh;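 active = inhibition above the mean of test compounds lying between the control limits plus 3 SD of those, cut at about 14% in these data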;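 note: 0% = median of compound wells and 100% = wells with Aha-Tn7 blocking peptide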
DDE Tn6 confirm: confirmation of inhibitors of Tn6 binding to human fibrin DD(E). shares compounds with DDE Tn6 FP inh. FP displacement of TRITC-Tn6 peptide from DD(E); 0% = per-plate median of test wells. inhibition, % at 8.3 µM. actives 10% (n = 680). AID 720631;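 active = inhibition above the mean of compounds lying within the control limits plus 3 SD, cut at about 16% in these data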;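 note: 100% = high control wells holding a competing inhibitor peptide at 10 µM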
IN multimer act: activates HIV-1 integrase multimerization in LEDGF counter-screen; TR-FRET HIV-1 integrase multimerization, biochemical; shares compounds with LEDGF integ inh; activation, % at 7.7 µM; actives 17% (n = 2,000); AID 1053131; in the data active = activation above about 8.9%
TR-FRET interf: optically interferes with TR-FRET readout in LEDGF counter-screen; shares compounds with LEDGF integ inh; TR-FRET optical interference counterscreen, HIV-1 IN multimerization; inhibition, % at 7.7 µM; 2,000 tested, under 10 active; AID 1053135;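 active = inhibition above the mean over all tested compounds plus 3 SD, which no compound reached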;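 note: 0% = integrase with antibodies and DMSO and 100% = antibodies without integrase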
LEDGF integ conf: LEDGF/p75-dependent HIV-1 integration inhibition, confirmation; shares compounds with LEDGF integ inh; TR-FRET LEDGF/p75-dependent HIV-1 integration, biochemical; inhibition, % at 3.7 µM; actives 36% (n = 2,000); AID 1053136
* marks the source's active call; other numbers are inactive results. Compounds with a hit are over-represented: about 1.9% of the library has one in this group of screens. Cut-off read from the data, not from the text of the source, unless noted: active = inhibition above about 14%; inactive = the rest.

`S=C(NCCc1ccccc1)N1Cc2ccccc2-n2nncc2C1` gave TDP2 inh -4, LEDGF integ inh -1, MBD2 DNA inh 1, DDE Tn7 FP inh 5, UHRF1 binding 0 and DDE Tn6 FP inh 4.
Screening COc1cccc2c1C(=O)c1c(O)c3c(c(O)c1C2=O)CC(O)(C(C)=NO)CC3OC1CC(N)C(O)C(C)O1 (stereo not drawn) returned TDP2 inh -2, LEDGF integ inh 0, MBD2 DNA inh 109*, DDE Tn7 FP inh 21*, UHRF1 binding 95*, DDE Tn6 FP inh active, UHRF1 DNA bind 100*, MBD2 DBD conf 109*, DDE Tn7 confirm -18, DDE Tn7 FP ctr 93*, DDE Tn6 FP ctr -18 and DDE Tn6 confirm 93*.
O=P(NC1CCCCC1)(Oc1ccccc1)Oc1ccccc1 was read as TDP2 inh 3, LEDGF integ inh 5, MBD2 DNA inh -4, DDE Tn7 FP inh -2, UHRF1 binding -2 and DDE Tn6 FP inh -7.
`CC(=O)N1Cc2cnnn2-c2ccccc2C1(C#N)Cc1ccccc1` (stereo not drawn) gave TDP2 inh 8, LEDGF integ inh -1, MBD2 DNA inh 29*, DDE Tn7 FP inh 1, UHRF1 binding -1, DDE Tn6 FP inh -7, UHRF1 DNA bind 7 and MBD2 DBD conf 5.
O=P(Oc1ccccc1)(Oc1ccccc1)N1CCOCC1 was read as TDP2 inh -4, LEDGF integ inh -1, MBD2 DNA inh 0, DDE Tn7 FP inh 3, UHRF1 binding -1 and DDE Tn6 FP inh 3.
For O=C(c1ccc(Cl)cc1)C1CCCN(Cc2ccc3c(c2)OCCO3)C1 (stereo not drawn) the results were TDP2 inh 2, LEDGF integ inh 3, MBD2 DNA inh -4, DDE Tn7 FP inh -3, UHRF1 binding -1 and DDE Tn6 FP inh -2.
Screening C=CCn1c(O)c(C=Nc2ccc(F)cc2)c(=O)[nH]c1=O returned TDP2 inh 8, LEDGF integ inh -4, MBD2 DNA inh -5, DDE Tn7 FP inh 13, UHRF1 binding -2 and DDE Tn6 FP inh -1.
`O=c1[nH]c2cc(Cl)ccc2n1C1CCN(Cc2ccc(-c3nc4ccccc4nc3-c3ccccc3)cc2)CC1` gave TDP2 inh 1, LEDGF integ inh -1, MBD2 DNA inh -6, DDE Tn7 FP inh 0, UHRF1 binding -1 and DDE Tn6 FP inh -6.
`O=C(O)Cn1cc(/C=C2\C(=O)NC(=O)N(Cc3ccco3)C2=O)c2ccccc21` gave TDP2 inh 11, LEDGF integ inh 86*, MBD2 DNA inh 25*, DDE Tn7 FP inh -3, UHRF1 binding 85*, DDE Tn6 FP inh -5, UHRF1 DNA bind 56* and MBD2 DBD conf 18*.
Screening CC1CCCN(C(=O)CN2C3CCC2CC(O)(c2ccc(F)cc2)C3)C1 (stereo not drawn) returned TDP2 inh 12, LEDGF integ inh 4, MBD2 DNA inh -2, DDE Tn7 FP inh 0, UHRF1 binding 0 and DDE Tn6 FP inh -9.
Screening Cc1ccc(N2C(=O)NC(=O)/C(=C/c3ccoc3)C2=O)cc1 returned TDP2 inh 13, LEDGF integ inh 30*, MBD2 DNA inh 33*, DDE Tn7 FP inh -6, UHRF1 binding 63*, DDE Tn6 FP inh 4, UHRF1 DNA bind 86*, MBD2 DBD conf 54*, IN multimer act 9.2*, TR-FRET interf -46 and LEDGF integ conf 57*.
CC[N+](C)(CC)CCCCOc1ccc2c(c1)C(=O)c1cc(OCCCC[N+](C)(CC)CC)ccc1-2 was read as TDP2 inh 17, LEDGF integ inh 0, MBD2 DNA inh 17*, DDE Tn7 FP inh -4, UHRF1 binding 41*, DDE Tn6 FP inh 0, UHRF1 DNA bind 49* and MBD2 DBD conf 31*.
c1ccc(-c2cc(-c3ccccc3)[n+](-c3ccccc3)c(-c3ccccc3)c2)cc1 was read as TDP2 inh 6, LEDGF integ inh 2, MBD2 DNA inh 13*, DDE Tn7 FP inh -1, UHRF1 binding 2, DDE Tn6 FP inh 7, UHRF1 DNA bind 13 and MBD2 DBD conf 40*.
For COc1ccc(-n2c(O)c(/C=C3\C=Nc4ccc(Br)cc43)c(=O)[nH]c2=O)c(OC)c1 the results were TDP2 inh 15, LEDGF integ inh -4, MBD2 DNA inh 28*, DDE Tn7 FP inh -2, UHRF1 binding -2, DDE Tn6 FP inh -2, UHRF1 DNA bind 8 and MBD2 DBD conf 2.
NCC(O)c1cc(O)c(O)cc1F (stereo not drawn) was read as TDP2 inh 14, LEDGF integ inh 49*, MBD2 DNA inh 14*, DDE Tn7 FP inh 1, UHRF1 binding 27*, DDE Tn6 FP inh -2, UHRF1 DNA bind 14, MBD2 DBD conf 4, IN multimer act 12*, TR-FRET interf -61 and LEDGF integ conf -5.
